Assay results published in ChEMBL document CHEMBL2346521, “Synthesis, structure-activity relationship studies, and identification of novel 5,6,7,8-tetrahydroimidazo[1,5-a]pyrazine derivatives as dual orexin receptor antagonists. Part 1” (Bioorg Med Chem Lett, 2013).

Assays:
[1] = biological target: T1, Orexin/Hypocretin receptor type 1 (Homo sapiens, UniProt O43613); assay: Antagonist activity at human OX1 receptor expressed in CHO cells assessed as inhibition of orexin A-induced calcium influx by FLIPR assay; type: functional, cell-based
T1 sequence (O43613 whole entry): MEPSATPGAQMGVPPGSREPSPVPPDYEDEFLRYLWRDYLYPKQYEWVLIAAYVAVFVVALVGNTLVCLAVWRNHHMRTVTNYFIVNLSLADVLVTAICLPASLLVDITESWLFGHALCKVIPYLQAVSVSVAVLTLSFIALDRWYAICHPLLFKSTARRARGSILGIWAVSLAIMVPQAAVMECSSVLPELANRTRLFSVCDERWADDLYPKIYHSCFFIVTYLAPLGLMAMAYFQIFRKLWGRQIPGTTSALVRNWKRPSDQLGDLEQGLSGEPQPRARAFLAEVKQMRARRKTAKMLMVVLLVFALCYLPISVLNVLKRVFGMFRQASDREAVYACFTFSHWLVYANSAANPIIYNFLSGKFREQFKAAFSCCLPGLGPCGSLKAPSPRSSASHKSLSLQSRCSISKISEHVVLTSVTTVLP
How it was run: (§1)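 CHO cells stably expressing human OX1R or OX2R, loaded at 37 °C, 5% CO₂ with the calcium dye fluo-3 AM, then washed. Antagonist added at a range of concentrations before an approximately EC₈₀ orexin A challenge. Ca²⁺ mobilization read by FLIPR. IC₅₀ taken as the concentration giving 50% inhibition of the orexin A-induced calcium response, reported in nM.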

Orexin receptor type 2 = biological target: T2, Orexin receptor type 2 (Homo sapiens, UniProt O43614); assay: Antagonist activity at human OX2 receptor expressed in CHO cells assessed as inhibition of orexin A-induced calcium influx by FLIPR assay; type: functional, cell-based; how it was run: as §1
T2 sequence (O43614 whole entry): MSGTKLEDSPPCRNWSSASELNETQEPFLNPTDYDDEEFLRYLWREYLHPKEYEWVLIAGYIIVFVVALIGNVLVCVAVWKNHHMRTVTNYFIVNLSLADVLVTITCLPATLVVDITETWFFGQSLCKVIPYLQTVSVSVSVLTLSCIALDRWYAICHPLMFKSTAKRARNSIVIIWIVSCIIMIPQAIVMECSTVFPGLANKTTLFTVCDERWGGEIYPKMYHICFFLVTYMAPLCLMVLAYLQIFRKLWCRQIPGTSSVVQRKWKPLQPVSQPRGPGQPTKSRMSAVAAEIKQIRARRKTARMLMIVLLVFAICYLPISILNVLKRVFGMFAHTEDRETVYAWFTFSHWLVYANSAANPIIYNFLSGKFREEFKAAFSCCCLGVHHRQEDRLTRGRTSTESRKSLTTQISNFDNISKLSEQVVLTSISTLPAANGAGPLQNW

[2] = Plasma protein binding in human; type: ADME, cell-free; details: read-out: PPB
[3] = Ratio of drug level in brain to plasma in Wistar rat at 100 mg/kg, po after 3 hrs; type: ADME, organism-based; parameters: dose 100 mg/kg, route oral; details: read-out: BPR
How it was run: (§2)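 Male Wistar rats dosed orally at 100 mg/kg. Brain and plasma sampled 3 h after dosing. Total compound levels given as nM and as ng/g (brain) or ng/ml (plasma). Brain/plasma ratio calculated from these total concentrations.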

[4] = Drug uptake in Wistar rat brain at 100 mg/kg, po after 3 hrs; type: ADME, organism-based; parameters: dose 100 mg/kg, route oral; details: read-out: Drug uptake; how it was run: as §2
[5] = Plasma concentration in Wistar rat at 100 mg/kg, po after 3 hrs; type: ADME, organism-based; parameters: dose 100 mg/kg, route oral; how it was run: as §2

SMILES	IC50 [1] [nM]	IC50 (Orexin receptor type 2) [nM]	fraction unbound [2]	Kp at 3 h [3]	concentration at 3 h [4] [nM]	concentration at 3 h [5] [nM]
CCCc1nc(CC)n2c1C(CCc1ccc(C(F)(F)F)cc1)N([C@@H](C(=O)NC)c1ccccc1)CC2 (stereo partly specified)	> 10000	225	–	–	–	–
CCc1nc(C(C)C)c2n1CCN([C@@H](C(=O)NC)c1ccccc1)C2CCc1ccc(C(F)(F)F)cc1 (stereo partly specified)	> 10000	2900	–	–	–	–
CCc1nc(C2CC2)c2n1CCN([C@@H](C(=O)NC)c1ccccc1)[C@H]2CCc1ccc(C(F)(F)F)cc1	4170	29	–	–	–	–
CCc1nc(Cl)c2n1CCN([C@@H](C(=O)NC)c1ccccc1)[C@H]2CCc1ccc(C(F)(F)F)cc1	40	9	0.01	0.07	303	4210
CCc1nc(Cl)c2n1CCN([C@@H](C(=O)NC)c1ccccc1)[C@@H]2CCc1ccc(C(F)(F)F)cc1	283	107	–	–	–	–
CCc1nc(C(F)(F)F)c2n1CCN([C@@H](C(=O)NC)c1ccccc1)[C@H]2CCc1ccc(C(F)(F)F)cc1	1070	11	–	–	–	–
CCc1nc(SC)c2n1CCN([C@@H](C(=O)NC)c1ccccc1)[C@H]2CCc1ccc(C(F)(F)F)cc1	85	14	–	–	–	–
CCc1nc(C(=O)NC)c2n1CCN([C@@H](C(=O)NC)c1ccccc1)C2CCc1ccc(C(F)(F)F)cc1 (stereo partly specified)	492	38	–	–	–	–
CCc1nc(C(=O)N(C)C)c2n1CCN([C@@H](C(=O)NC)c1ccccc1)C2CCc1ccc(C(F)(F)F)cc1 (stereo partly specified)	344	111	–	–	–	–
CNC(=O)[C@@H](c1ccccc1)N1CCn2c(C)nc(Cl)c2[C@@H]1CCc1ccc(C(F)(F)F)cc1	90	13	–	–	–	–
CCCc1nc(Cl)c2n1CCN([C@@H](C(=O)NC)c1ccccc1)[C@H]2CCc1ccc(C(F)(F)F)cc1	459	60	–	–	–	–
CNC(=O)[C@@H](c1ccccc1)N1CCn2c(C(C)C)nc(Cl)c2[C@@H]1CCc1ccc(C(F)(F)F)cc1	313	11	–	–	–	–
CNC(=O)[C@@H](c1ccccc1)N1CCn2c(C3CC3)nc(Cl)c2[C@@H]1CCc1ccc(C(F)(F)F)cc1	31	9	0.01	0.06	385	6400
CNC(=O)[C@@H](c1ccccc1)N1CCn2c(CC3CC3)nc(Cl)c2[C@@H]1CCc1ccc(C(F)(F)F)cc1	1430	35	–	–	–	–
CCc1nc(C)c2n1CCN([C@@H](C(=O)NC)c1ccccc1)C2CCc1ccc(C(F)(F)F)cc1 (mixture of isomers)	> 10000	24	–	–	–	–
CCc1nc(CC)n2c1C(CCc1ccc(C(F)(F)F)cc1)N([C@@H](C(=O)NC)c1ccccc1)CC2 (mixture of isomers)	> 10000	20	–	–	–	–
CCc1nc(I)c2n1CCN([C@@H](C(=O)NC)c1ccccc1)C2CCc1ccc(C(F)(F)F)cc1 (mixture of isomers)	717	23	–	–	–	–
CCc1nc(OC)c2n1CCN([C@@H](C(=O)NC)c1ccccc1)C2CCc1ccc(C(F)(F)F)cc1 (mixture of isomers)	134	73	–	–	–	–
CCOc1nc(CC)n2c1C(CCc1ccc(C(F)(F)F)cc1)N([C@@H](C(=O)NC)c1ccccc1)CC2 (mixture of isomers)	3980	2750	–	–	–	–
CCc1nc(C#N)c2n1CCN([C@@H](C(=O)NC)c1ccccc1)C2CCc1ccc(C(F)(F)F)cc1 (mixture of isomers)	537	10	–	–	–	–
CCc1nc(C(N)=O)c2n1CCN([C@@H](C(=O)NC)c1ccccc1)C2CCc1ccc(C(F)(F)F)cc1 (mixture of isomers)	> 10000	194	–	–	–	–
CNC(=O)[C@@H](c1ccccc1)N1CCn2c(COC)nc(Cl)c2[C@@H]1CCc1ccc(C(F)(F)F)cc1 (mixture of isomers)	1650	25	–	–	–	–
CCc1ncc2n1CCN([C@@H](C(=O)NC)c1ccccc1)C2CCc1ccc(C(F)(F)F)cc1 (mixture of isomers)	> 10000	194	–	–	–	–
C=Cc1nc(CC)n2c1C(CCc1ccc(C(F)(F)F)cc1)N([C@@H](C(=O)NC)c1ccccc1)CC2 (single isomer, unassigned)	150	23	–	–	–	–
